Laboratory results published in ChEMBL document CHEMBL3808280, “GroEL/ES inhibitors as potential antibiotics” (Bioorg Med Chem Lett, 2016).

How the values were obtained:
E. coli GroEL/ES [1] = target: T1, E. coli GroEL/ES (Escherichia coli, UniProt P0A6F5); test: (§1) Inhibition of Escherichia coli GroEL/GroES using Escherichia coli GroEL expressed in Escherichia coli DH5alpha cells and Escherichia coli GroES expressed in Escherichia coli BL21(DE3) cells assessed as inhibition of denatured rhodanese refolding by measuring reduction in thiocyanate production incubated for 60 mins by micro plate reader analysis
How it was run: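 Urea-denatured rhodanese bound to GroEL/GroES in folding buffer containing thiosulfate. After 60 min at 37°C, thiocyanate reaction (KCN, thiosulfate, phosphate) run, then formaldehyde quench and ferric nitrate added. Fe(SCN)3 read at 460 nm after 15 min RT, with protein-free baseline plates.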

E. coli GroEL/ES [2] = target: T1, E. coli GroEL/ES; test: Inhibition of Escherichia coli GroEL/GroES using Escherichia coli GroEL expressed in Escherichia coli DH5alpha cells and Escherichia coli GroES expressed in Escherichia coli BL21(DE3) cells assessed as reduction in native refolded rhodanese-mediated thiocyanate production by micro plate reader analysis
E. coli GroEL/ES [3] = target: T1, E. coli GroEL/ES; test: Inhibition of Escherichia coli GroEL/GroES using Escherichia coli GroEL expressed in Escherichia coli DH5alpha cells and Escherichia coli GroES expressed in Escherichia coli BL21(DE3) cells assessed as reduction in pig heart native refolded MDH-mediated NADH production by micro plate reader analysis
How it was run: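 Native MDH counter-screen. GroEL/ES-dMDH refolding run 60 min at 37°C, then EDTA-quenched without compound. IC50 averaged from at least triplicate.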

E. coli GroEL/ES [4] = target: T1, E. coli GroEL/ES; test: as §1, with “pig heart MDH” for “rhodanese”, “NADH” for “thiocyanate”
How it was run: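 Denatured MDH (guanidine-HCl/DTT, 30 min RT) bound to GroEL with GroES in Tris pH 7.4, KCl, MgCl2, DTT buffer. 60 min at 37°C, EDTA quench to 100 mM. Refolded MDH activity read with mesoxalate/NADH at 340 nm. Log-averaged IC50 from replicates.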

E. coli GroEL/ES [5] = target: T1, E. coli GroEL/ES; test: Inhibition of Escherichia coli GroEL/GroES using Escherichia coli GroEL expressed in Escherichia coli DH5alpha cells and Escherichia coli GroES expressed in Escherichia coli BL21(DE3) cells assessed as reduction in denatured pig heart MDH ATPase activity by malachite green dye based assay
Escherichia coli [6] = test: Antibacterial activity against Escherichia coli DH5alpha assessed as reduction in bacterial growth incubated for 6 to 8 hrs; format: functional, organism-based; conditions: DH5[alpha]
Escherichia coli [7] = test: Antibacterial activity against acrB-deficient Escherichia coli MC4100 assessed as reduction in bacterial growth incubated for 6 to 8 hrs; format: functional, organism-based
Escherichia coli [8] = test: Antibacterial activity against Escherichia coli SM101 assessed as reduction in bacterial growth incubated for 12 hrs by UV-Vis spectrophotometric analysis; format: functional, organism-based; conditions: SM101, 12 h
Bacillus subtilis = test: Antibacterial activity against Bacillus subtilis 168 assessed as reduction in bacterial growth incubated for 6 to 8 hrs; format: functional, organism-based; conditions: subsp. subtilis str. 168
Enterococcus faecium = test: Antibacterial activity against multidrug resistant Enterococcus faecium NCTC 7171 (ATCC 19434) assessed as reduction in bacterial growth incubated for 6 to 8 hrs; format: functional, organism-based
How it was run: (§2)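 Broth proliferation assay. S. aureus and MRSA grown in ATCC Medium 18, other pathogens in Brain Heart Infusion. Stagnant incubation at 37°C under breathable seal. OD600 read at mid-log (6-8 h) and corrected with bacteria-free baseline plates. EC50 by variable-slope nonlinear fit, at least triplicate.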

Staphylococcus aureus [9] = test: Antibacterial activity against methicillin resistant Staphylococcus aureus subsp. aureus HPV107 (ATCC BAA-44) assessed as reduction in bacterial growth incubated for 6 to 8 hrs; format: functional, organism-based; how it was run: as §2
HSP60/HSP10 [10] = target: T2, HSP60/HSP10 (Homo sapiens, UniProt P10809); test: Inhibition of human HSP60/HSP10 expressed in Escherichia coli Rosetta2(DE3) cells assessed as inhibition of denatured pig heart MDH refolding by measuring reduction in NADH production incubated for 60 mins by micro plate reader analysis
How it was run: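 Pig heart MDH was denatured in guanidine-HCl (dMDH) and complexed with HSP60, then HSP10, in Tris pH 7.4/KCl/MgCl2/DTT buffer. EDTA quench (100 mM final); refolded MDH activity was followed with mesoxalate/NADH at 340 nm.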

HSP60/HSP10 [11] = target: T2, HSP60/HSP10; test: Inhibition of human HSP60/HSP10 expressed in Escherichia coli Rosetta2(DE3) cells assessed as reduction in denatured pig heart MDH ATPase activity by malachite green dye based assay
[12] = Cytotoxicity against human THLE3 cells assessed as reduction in cell viability after 48 hrs by alamar blue assay; format: cell-based; conditions: THLE3, 48 h
HEK293 = test: Cytotoxicity against HEK293 cells assessed as reduction in cell viability after 48 hrs by alamar blue assay; format: cell-based; conditions: Homo sapiens, HEK293, 48 h
[13] = tested on: Klebsiella pneumoniae subsp. pneumoniae; test: Antibacterial activity against multidrug resistant Klebsiella pneumoniae subsp. pneumoniae NCTC 9633 (ATCC 13883) assessed as reduction in bacterial growth incubated for 6 to 8 hrs; format: functional, organism-based; how it was run: as §2
Acinetobacter baumannii = test: Antibacterial activity against multidrug resistant Acinetobacter baumannii 2208 (ATCC 19606) assessed as reduction in bacterial growth incubated for 6 to 8 hrs; format: functional; how it was run: as §2
Pseudomonas aeruginosa = test: Antibacterial activity against multidrug resistant Pseudomonas aeruginosa NCTC 10332 (ATCC 10145) assessed as reduction in bacterial growth incubated for 6 to 8 hrs; format: functional, organism-based; how it was run: as §2
Enterobacter cloacae = test: Antibacterial activity against multidrug resistant Enterobacter cloacae subsp. cloacae CDC 442-68 (ATCC 13047) assessed as reduction in bacterial growth incubated for 6 to 8 hrs; format: functional, organism-based; how it was run: as §2
Staphylococcus aureus [14] = test: Antibacterial activity against methicillin susceptible Staphylococcus aureus subsp. aureus Seattle 1945 (ATCC 25923) assessed as reduction in bacterial growth incubated for 6 to 8 hrs

T2 sequence (P10809 whole entry): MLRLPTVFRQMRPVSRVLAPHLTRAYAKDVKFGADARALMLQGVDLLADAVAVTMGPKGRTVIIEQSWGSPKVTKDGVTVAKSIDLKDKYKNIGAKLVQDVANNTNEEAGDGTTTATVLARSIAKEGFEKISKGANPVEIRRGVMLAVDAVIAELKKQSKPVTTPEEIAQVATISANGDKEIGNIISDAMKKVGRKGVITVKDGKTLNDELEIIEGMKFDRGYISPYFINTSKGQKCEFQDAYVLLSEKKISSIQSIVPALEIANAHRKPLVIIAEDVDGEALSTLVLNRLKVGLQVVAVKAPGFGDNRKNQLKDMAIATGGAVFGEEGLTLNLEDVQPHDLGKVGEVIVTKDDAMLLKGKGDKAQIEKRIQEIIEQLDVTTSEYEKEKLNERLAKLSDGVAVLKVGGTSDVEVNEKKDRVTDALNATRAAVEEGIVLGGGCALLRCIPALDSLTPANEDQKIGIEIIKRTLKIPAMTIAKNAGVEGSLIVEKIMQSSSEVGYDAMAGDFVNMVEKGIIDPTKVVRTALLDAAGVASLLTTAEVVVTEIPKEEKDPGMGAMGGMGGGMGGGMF
T2 sequence (P61604 whole entry, further chain): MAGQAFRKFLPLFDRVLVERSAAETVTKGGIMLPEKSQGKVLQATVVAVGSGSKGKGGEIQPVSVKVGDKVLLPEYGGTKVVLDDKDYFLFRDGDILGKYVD
T1 sequence (P0A6F5 whole entry, looked up): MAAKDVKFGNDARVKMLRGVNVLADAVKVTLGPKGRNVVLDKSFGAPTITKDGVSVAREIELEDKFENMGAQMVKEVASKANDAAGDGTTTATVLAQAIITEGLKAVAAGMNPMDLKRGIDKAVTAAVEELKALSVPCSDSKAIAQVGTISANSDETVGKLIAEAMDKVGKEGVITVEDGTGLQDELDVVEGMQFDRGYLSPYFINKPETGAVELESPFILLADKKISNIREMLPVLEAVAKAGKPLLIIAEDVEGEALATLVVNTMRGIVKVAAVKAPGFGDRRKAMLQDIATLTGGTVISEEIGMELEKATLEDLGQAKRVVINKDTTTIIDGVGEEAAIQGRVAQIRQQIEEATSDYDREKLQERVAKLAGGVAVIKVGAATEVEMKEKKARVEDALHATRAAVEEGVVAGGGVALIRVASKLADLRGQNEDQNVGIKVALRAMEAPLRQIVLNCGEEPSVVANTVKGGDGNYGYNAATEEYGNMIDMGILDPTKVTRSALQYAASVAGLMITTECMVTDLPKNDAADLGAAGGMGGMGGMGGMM

Compound	IC50 (E. coli GroEL/ES [1]) [µM]	IC50 (E. coli GroEL/ES [2]) [µM]	IC50 (E. coli GroEL/ES [3]) [µM]	IC50 (E. coli GroEL/ES [4]) [µM]	IC50 (E. coli GroEL/ES [5]) [µM]	EC50 (Escherichia coli [6]) [µM]	EC50 (Escherichia coli [7]) [µM]	EC50 (Escherichia coli [8]) [µM]	EC50 (Bacillus subtilis) [µM]	EC50 (Enterococcus faecium) [µM]	EC50 (Staphylococcus aureus [9]) [µM]	IC50 (HSP60/HSP10 [10]) [µM]	IC50 (HSP60/HSP10 [11]) [µM]	EC50 [12] [µM]	EC50 (HEK293) [µM]	EC50 [13] [µM]	EC50 (Acinetobacter baumannii) [µM]	EC50 (Pseudomonas aeruginosa) [µM]	EC50 (Enterobacter cloacae) [µM]	EC50 (Staphylococcus aureus [14]) [µM]
O=C(/C=C/c1ccco1)c1ccc(NC(=O)c2cccs2)cc1	2.3	> 100	> 62.5	3.6	> 250	> 100	> 100	> 100	> 100	> 100	61	8.2	> 250	34	55	> 100	> 100	> 100	> 100	> 100
Cc1ccc(S(=O)(=O)Nc2ccc(-c3nc4ccc(NS(=O)(=O)c5ccc(C)cc5)cc4[nH]3)cc2)cc1	30	> 100	> 62.5	7.5	119	> 100	> 100	> 100	> 100	> 100	> 100	89	106	29	34	> 100	> 100	> 100	> 100	> 100
COC(=O)c1ccc(-c2ccc(/C=C3/SC(=S)NC3=O)o2)cc1	3	8.1	> 62.5	4.8	> 250	> 100	> 100	7.6	16	> 100	1.5	16	> 250	41	44	> 100	> 100	> 100	> 100	13
O=C(/C=C/c1cccc([N+](=O)[O-])c1)c1ccc(NC(=O)c2ccco2)cc1	1.4	> 100	> 62.5	0.93	80	> 100	> 100	76	> 100	> 100	> 100	1.6	> 250	> 100	> 100	> 100	> 100	> 100	> 100	> 100
O=C1/C(=C/c2ccc(O)c(O)c2)SC(=S)N1c1ccc(O)cc1	0.58	14	> 62.5	0.69	> 250	> 100	92	27	25	90	9.1	4.9	> 250	16	23	> 100	58	> 100	> 100	14
O=C(CC1Nc2cccc3cccc(c23)NC1=O)Nc1cccc([N+](=O)[O-])c1 (configuration not stated)	11	10	> 62.5	42	217	> 100	> 100	68	72	15	54	> 100	> 250	61	62	> 100	> 100	> 100	> 100	84
Nc1ccc(Nc2nc(-c3ccc(O)c(O)c3)cs2)cc1	1.7	–	> 62.5	2.7	> 250	> 100	> 100	84	> 100	> 100	> 100	10	> 250	> 100	98	> 100	81	> 100	> 100	> 100
O=C(Nc1cc([N+](=O)[O-])ccc1O)c1ccc2c(c1)C(=O)N(Cc1ccccc1)C2=O	28	> 100	> 62.5	24	187	> 100	> 100	> 100	> 100	> 100	15	38	> 250	> 100	> 100	> 100	> 100	85	> 100	> 100
CNC(=O)Oc1c(Br)cc2sc(=O)oc2c1Br	0.89	5.3	> 62.5	2.6	> 250	> 100	> 100	> 100	43	> 100	74	1.8	> 250	> 100	> 100	> 100	> 100	> 100	> 100	45
Nc1nnc(SCC(=O)c2ccc(-c3ccccc3)cc2)s1	79	–	> 62.5	–	107	> 100	> 100	> 100	> 100	> 100	> 100	> 100	> 250	> 100	> 100	> 100	> 100	> 100	> 100	> 100
O=C(/C=C/c1ccc([N+](=O)[O-])cc1)c1ccc(O)c(O)c1	0.83	12	> 62.5	1.2	216	> 100	> 100	48	> 100	> 100	40	5.2	> 250	9.9	12	> 100	> 100	> 100	> 100	23
